Measurements taken from PMC10448436 (Journal of medicinal chemistry, 2022).

Key:
Shake-flask logD7.4 = format: physicochemical; conditions: pH 7.4
[1] = In vitro stability of the formulated radioligand; format: physicochemical
Method in brief: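 After HPLC purification, the radiotracer fraction was collected into Tween 80 and ethanol, evaporated and redissolved in 5 mL sterile normal saline. It was then passed through a 0.22 μm filter. The formulated solution was checked for radiolysis up to 90 min.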

TARP γ−8 [2] = target: T1, TARP γ−8 (Rattus norvegicus, UniProt Q8VHW5); test: In vitro autoradiography on rat brain sections; format: binding
T1 sequence (Q8VHW5 1-421): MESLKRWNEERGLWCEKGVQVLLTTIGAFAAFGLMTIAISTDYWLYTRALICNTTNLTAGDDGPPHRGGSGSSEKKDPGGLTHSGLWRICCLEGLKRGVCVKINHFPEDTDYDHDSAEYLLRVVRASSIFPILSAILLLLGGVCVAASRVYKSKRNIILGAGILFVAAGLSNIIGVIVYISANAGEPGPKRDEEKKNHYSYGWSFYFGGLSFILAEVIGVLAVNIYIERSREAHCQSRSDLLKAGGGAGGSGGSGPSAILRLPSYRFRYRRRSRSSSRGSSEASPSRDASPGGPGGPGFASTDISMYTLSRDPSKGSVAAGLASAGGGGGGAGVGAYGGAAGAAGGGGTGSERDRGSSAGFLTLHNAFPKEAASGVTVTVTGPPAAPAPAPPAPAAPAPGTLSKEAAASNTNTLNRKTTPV
Method in brief: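 Frozen rat brain sections (stored −80 °C) were pre-incubated in 50 mM Tris-HCl for 20 min at ambient temperature, then incubated with the 11C-labelled test compound. For blocking, unlabelled inhibitor (1 μM) was added to the incubation solution beforehand. Sections were washed three times in ice-cold buffer, dipped 10 s in cold water, cold-air dried and exposed to imaging plates. ROI radioactivity was read as PSL/mm2.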

TARP γ−8 [3] = target: T1, TARP γ−8; test: PET imaging in rat brain; format: in vivo, Sprague-Dawley rats
Method in brief: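 Male Sprague-Dawley rats (210−230 g) were kept under 1–2% isoflurane. The 11C-labelled test compound was injected via tail-vein catheter (38.5 ± 2.8 MBq, 0.3 ± 0.2 nmol), followed by a dynamic 3D PET scan for 60 min, co-registered to an MR template. Decay-corrected data were expressed as SUV, and BPND maps were derived by SRTM. Mean ± SD, n = 3.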

5-HT1A, Alpha2C and DOR = test: Follow-up binding assays, selectivity towards TARP γ−8; conditions: follow-up 5-HT1A
Alpha2C = target: T2, Alpha2C (Homo sapiens, UniProt P18825); test: Off-target counter screen at 10 μM; format: binding; conditions: read-out: target inhibition, Alpha2C
T2 sequence (P18825 1-462): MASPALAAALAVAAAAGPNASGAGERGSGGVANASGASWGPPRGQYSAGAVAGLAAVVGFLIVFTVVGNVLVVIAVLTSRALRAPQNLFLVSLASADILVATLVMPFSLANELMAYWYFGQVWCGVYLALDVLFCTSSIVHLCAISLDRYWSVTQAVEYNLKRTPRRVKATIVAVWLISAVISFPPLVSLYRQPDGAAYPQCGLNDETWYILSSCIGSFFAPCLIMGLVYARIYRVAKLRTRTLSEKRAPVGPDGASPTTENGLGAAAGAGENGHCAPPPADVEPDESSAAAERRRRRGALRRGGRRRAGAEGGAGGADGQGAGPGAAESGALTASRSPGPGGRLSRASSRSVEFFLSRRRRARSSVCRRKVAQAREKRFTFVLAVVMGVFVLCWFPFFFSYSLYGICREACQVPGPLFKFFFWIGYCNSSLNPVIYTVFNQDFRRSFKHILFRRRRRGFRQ

[4] = test system: ionotropic glutamate receptors (iGluR); test: Off-target counter screen at 10 μM; format: binding
[5] = target: DOR (delta opioid receptor) (Homo sapiens, UniProt P41143); test: Off-target counter screen at 10 μM; format: binding; conditions: read-out: target inhibition, DOR
5-HT1A = target: T3, 5-HT1A (Homo sapiens, UniProt P08908); test: Off-target counter screen at 10 μM; format: binding; conditions: read-out: target inhibition, 5-HT1A
T3 sequence (P08908 1-422): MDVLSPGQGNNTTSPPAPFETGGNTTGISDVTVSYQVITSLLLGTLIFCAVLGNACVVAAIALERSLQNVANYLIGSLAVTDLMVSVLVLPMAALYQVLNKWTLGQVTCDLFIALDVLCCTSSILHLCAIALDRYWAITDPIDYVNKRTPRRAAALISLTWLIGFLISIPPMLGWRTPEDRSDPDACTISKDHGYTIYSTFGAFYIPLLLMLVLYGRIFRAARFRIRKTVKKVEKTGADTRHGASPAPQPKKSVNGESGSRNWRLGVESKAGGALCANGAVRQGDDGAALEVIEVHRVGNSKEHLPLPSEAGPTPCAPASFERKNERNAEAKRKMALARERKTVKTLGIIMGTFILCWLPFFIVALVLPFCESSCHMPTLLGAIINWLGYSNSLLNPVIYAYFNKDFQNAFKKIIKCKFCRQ

[6] = tracer [11C]8, blocking with 8 (1 μM)
[7] = tracer [11C]15, pretreatment with JNJ-55511118 (1 mg/kg), rat

Chain of DOR (delta opioid receptor) (P41143 whole entry): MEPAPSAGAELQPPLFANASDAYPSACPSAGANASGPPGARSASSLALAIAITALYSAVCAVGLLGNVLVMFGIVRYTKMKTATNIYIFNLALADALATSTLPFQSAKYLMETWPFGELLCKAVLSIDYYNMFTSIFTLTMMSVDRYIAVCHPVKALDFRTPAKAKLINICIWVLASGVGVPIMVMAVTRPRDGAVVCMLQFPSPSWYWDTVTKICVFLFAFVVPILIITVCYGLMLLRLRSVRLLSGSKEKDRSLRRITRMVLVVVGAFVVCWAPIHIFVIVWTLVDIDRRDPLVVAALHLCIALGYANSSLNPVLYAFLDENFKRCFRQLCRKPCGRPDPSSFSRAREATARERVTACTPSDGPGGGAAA

Compound `Cc1ccc2nc(C3CCC3)n(-c3ccc4[nH]c(=O)sc4c3)c2n1` [Compound 8, 6-(2-Cyclobutyl-5-methyl-3H-imidazo[4,5-b]pyridin-3-yl)benzo[d]thiazol-2(3H)-one] has a logD (Shake-flask logD7.4) of 2.3 ± 0.06.

In the case of `[11CH3]c1ccc2nc(C3CCC3)n(-c3ccc4[nH]c(=O)sc4c3)c2n1` [[^11C]8, 6-(2-cyclobutyl-5-[^11C]methyl-3H-imidazo[4,5-b]pyridin-3-yl)benzo[d]thiazol-2(3H)-one], the “radiolysis in the formulated solution” value ([1]; up to 90 min) is reported as “no radiolysis was observed”, the in vitro stability ([1]; up to 90 min after formulation) is reported as > 95% and the “change of bound radioactivity in cerebellum (reference region)” value (TARP γ−8 [2]; [6]) is reported as “no notable change”. For the same compound, the “reduction of bound radioactivity in hippocampus” value (TARP γ−8 [2]; [6]) was 83%, the “maximum SUV in the brain” value (TARP γ−8 [3]; at 2.5 min, baseline, rat) was 0.4 and the “blood brain barrier penetration” value (TARP γ−8 [3]; rat PET, baseline) was “failed to penetrate the blood brain barrier”.

For `Cc1ccc2nc(C3CCC3)n(-c3ccc4[nH]ncc4c3)c2n1` [Compound 15, 2-Cyclobutyl-3-(1H-indazol-5-yl)-5-methyl-3H-imidazo[4,5-b]pyridine], the “selectivity towards TARP γ−8 among any other tested CNS targets” value (5-HT1A, Alpha2C and DOR) was “greater than 750 fold”, the inhibition at 10 µM (Alpha2C) was > 50% and the logD (Shake-flask logD7.4) was 2.5 ± 0.01. For the same compound, the “interaction with related iGlu receptor family” value [4] was “no substantial interaction”, the inhibition at 10 µM [5] was > 50% and the inhibition at 10 µM (5-HT1A) was > 50%.

For `O=c1[nH]c2ccc(-c3c(Cl)cccc3OC(F)(F)F)cc2[nH]1` [JNJ-55511118, reference compound], the “reduction of uptake in hippocampus” value (TARP γ−8 [2]; tracer [11C]15, blocking with JNJ-55511118 (1 μM)) was 77%, the “reduction of BPND values” (TARP γ−8 [3]; [7]) was 66–81% and the “reduction of radioactivity uptake in hippocampus based on AUC” value (TARP γ−8 [3]; [7]) was 35–47%.
